Assay results taken from article PMC9321596 (Chemmedchem, 2022).
Square brackets hold non-standard residues; d marks the D form. Peptide text beside a SMILES is read from it. * marks the point of attachment. Cbz = O=C(OCc1ccccc1)*; βAla = NCCC(=O)O

Legend:
[1] = molecular target: recombinant human 6His-tagged-Pin1 (Homo sapiens, UniProt Q13526); test: Direct-binding assay
Method in brief: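 Label-free optical biosensor assay. His6-Pin1 was expressed in E. coli BL21(DE3), purified, and immobilised at 150 µg/mL in 20 mM sodium acetate pH 5.5 overnight at 4 °C. Equilibrated 4 h in PBS, 0.5% DMSO, pH 7.4, then baseline read. Peptides were serially diluted to twelve concentrations from 500 µM final and read over 1 h. KD came from last-baseline-to-maximum signal, mean ± S.D. of three independent experiments.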

[2] = molecular target: NIMA interacting protein 1 (Pin1) (human) (UniProt Q13526); test: Corning Epic label-free optical biosensor
Sequence of NIMA interacting protein 1 (Pin1) (human) (Q13526 whole entry): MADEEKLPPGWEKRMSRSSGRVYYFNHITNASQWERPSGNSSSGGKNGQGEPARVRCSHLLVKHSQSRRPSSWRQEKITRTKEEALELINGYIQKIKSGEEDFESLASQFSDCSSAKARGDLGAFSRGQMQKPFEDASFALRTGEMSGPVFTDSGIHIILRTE

[3] = molecular target: parvulin-14 (Par14), also known as Pin4 (human) (UniProt Q9Y237); test: Corning Epic label-free optical biosensor
Sequence of parvulin-14 (Par14), also known as Pin4 (human) (Q9Y237 whole entry): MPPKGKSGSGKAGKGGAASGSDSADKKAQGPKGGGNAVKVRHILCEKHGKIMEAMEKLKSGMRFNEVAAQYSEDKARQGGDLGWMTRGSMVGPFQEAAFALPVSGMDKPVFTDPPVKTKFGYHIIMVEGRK

[4] = test system: cancer cell lines (A549, HCT116, MCF7, LNCaP); test: MTT anti-proliferative assay, R8 peptides, cancer cell lines; assay type: cell-based, human; conditions: 10 μM, after 24 h, effect persisted up to 48 h; all cancer cells tested
Method in brief: (§1)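 MTT viability. A549, HCT116, MCF7 and AC16 were grown in DMEM; LNCaP in RPMI 1640. Both media had 10% FBS, penicillin/streptomycin, amphotericin-B and 2 mM L-glutamine. Cells seeded at 3×10⁴/well, treated in triplicate at 10 µM for 24 and 48 h. MTT 0.5 mg/mL for 3 h, formazan dissolved in DMSO, absorbance read at 570 nm. Expressed as % of untreated control, mean ± S.D. of three independent experiments.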

AC16 non-tumor cells = test: MTT anti-proliferative assay, R8 peptides, AC16; assay type: cell-based, human; conditions: 10 μM, 24 h and 48 h
Method in brief: as §1

HCT116 cells [5] = test: MTT anti-proliferative assay, HCT116; assay type: cell-based, human; conditions: 10 μM, 24 h
Method in brief: as §1

HCT116 cells [6] = test: Cell cycle analysis by flow cytometry; assay type: cell-based, human; conditions: 10 μM, 48 h
Method in brief: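 HCT116 cells plated at 2×10⁵ cells/mL in triplicate and treated at 10 µM for 48 h. Harvested in PBS, spun at 1200 rpm for 5 min, then resuspended in hypotonic buffer (1×PBS, 0.1% sodium citrate, 0.1% NP-40, RNase A, […]). Held 30 min at RT in the dark, then run on flow cytometry with SSC-A/FSC-A gating and PI-A intensity.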

[7] = molecular target: recombinant human 6His-tagged-Pin4 (Homo sapiens, UniProt Q9Y237); test: Direct-binding assay
Sequence of recombinant human 6His-tagged-Pin4 (Q9Y237 whole entry): as above

Sequence of recombinant human 6His-tagged-Pin1 (Q13526 whole entry): as the sequence (Q13526 whole entry) above

COC(=O)[C@H](Cc1ccccc1)NC(=O)[C@@H]1CCCN1C(=O)[C@H](CCCNC(=N)NS(=O)(=O)c1c(C)cc(OC)c(C)c1C)NC(=O)[C@H](C)NC(C)=O [5 c, Methyl N^2‐(acetyl‐L‐alanyl)‐N^ω‐((4‐methoxy‐2,3,6‐trimethylphenyl)sulfonyl)‐L‐arginyl‐L‐prolyl‐L‐phenylalaninate]
binding to Pin1 (in words) [1]: very little or no binding affinity

Methyl N2-(acetyl-L-alanyl)-Nω-((4-methoxy-2,3,6-trimethylphenyl)sulfonyl)-L-arginyl-L-prolyl-L-phenylalaninate (5 c) (peptide)
Kd [2]: 53.6 µM

Methyl acetyl-L-alanyl-L-lysyl-L-prolyl-L-phenylalaninate (5 j) (peptide)
Kd [2]: 22.4 µM

Methyl N2-(acetyl-L-alanyl)-N6-((benzyloxy)carbonyl)-L-lysyl-L-prolyl-L-phenylalaninate (5 i) (peptide)
Kd [2]: 70.2 µM
Kd [3]: 28.2 µM

COC(=O)[C@H](Cc1ccccc1)NC(=O)[C@@H]1CCCN1C(=O)[C@H](Cc1c[nH]cn1)NC(=O)[C@H](C)NC(=O)CCNC(=O)[C@H](CCCNC(=N)N)NC(=O)[C@H](CCCNC(=N)N)NC(=O)[C@H](CCCNC(=N)N)NC(=O)[C@H](CCCNC(=N)N)NC(=O)[C@H](CCCNC(=N)N)NC(=O)[C@H](CCCNC(=N)N)NC(=O)[C@H](CCCNC(=N)N)NC(=O)[C@@H](N)CCCNC(=N)N [R8–5 k] (H-RRRRRRRR[βAla]AHPF-OMe; N-terminus assumed)
reduction of cell proliferation [4]: 50–60%
anti-proliferative activity (AC16 non-tumor cells): less than 20%
reduction of cell proliferation (HCT116 cells [5]): ~60%
cells within G1 phase (HCT116 cells [6]): 61.2%

tert‐Butyl (S)‐4‐((S)‐2‐acetamidopropanamido)‐5‐((S)‐2‐(((R)‐1‐methoxy‐1‐oxo‐3‐phenylpropan‐2‐yl)carbamoyl)pyrrolidin‐1‐yl)‐5‐oxopentanoate [5 e]
binding to Pin1 (in words) [1]: very little or no binding affinity
binding to Pin4 (in words) [7]: micromolar range

COC(=O)[C@H](Cc1ccccc1)NC(=O)[C@@H]1CCCN1C(=O)[C@H](CCCCNC(=O)OCc1ccccc1)NC(=O)[C@H](C)NC(=O)CCNC(=O)[C@H](CCCNC(=N)N)NC(=O)[C@H](CCCNC(=N)N)NC(=O)[C@H](CCCNC(=N)N)NC(=O)[C@H](CCCNC(=N)N)NC(=O)[C@H](CCCNC(=N)N)NC(=O)[C@H](CCCNC(=N)N)NC(=O)[C@H](CCCNC(=N)N)NC(=O)[C@@H](N)CCCNC(=N)N [R8–5 i] (H-RRRRRRRR[βAla]AK(Cbz)PF-OMe; N-terminus assumed)
binding to Pin1 (in words) [1]: does not reach saturation
reduction of cell proliferation [4]: 50–60%
anti-proliferative activity (AC16 non-tumor cells): less than 20%
reduction of cell proliferation (HCT116 cells [5]): ~60%
cells within G1 phase (HCT116 cells [6]): 66.4%

Methyl N‐(acetyl‐L‐alanyl)‐O‐benzyl‐L‐seryl‐L‐prolyl‐L‐phenylalaninate [5 g]
binding to Pin1 (in words) [1]: very little or no binding affinity

Methyl acetyl‐L‐alanyl‐L‐lysyl‐D‐prolyl‐L‐phenylalaninate [5 p]
binding to Pin1 (in words) [1]: abrogates the interaction

B1: Methyl acetyl-L-alanyl-L-methionyl-L-prolyl-L-phenylalaninate (5 l) (peptide)
peptide: Ac-AMPF-OMe
SMILES: COC(=O)[C@H](Cc1ccccc1)NC(=O)[C@@H]1CCCN1C(=O)[C@H](CCSC)NC(=O)[C@H](C)NC(C)=O
Kd [2]: 14.1 µM

B2: Methyl acetyl-L-alanyl-L-glutaminyl-L-prolyl-L-phenylalaninate (5 m) (peptide)
peptide: Ac-AQPF-OMe
SMILES: COC(=O)[C@H](Cc1ccccc1)NC(=O)[C@@H]1CCCN1C(=O)[C@H](CCC(N)=O)NC(=O)[C@H](C)NC(C)=O
Kd [2]: 62.5 µM

Ac-ARPF-OMe [Methyl acetyl-L-alanyl-L-arginyl-L-prolyl-L-phenylalaninate (5 d)]
Kd [2]: 30.5 µM

Ac-AGPF-OMe (SMILES COC(=O)[C@H](Cc1ccccc1)NC(=O)[C@@H]1CCCN1C(=O)CNC(=O)[C@H](C)NC(C)=O) [Methyl acetyl-L-alanylglycyl-L-prolyl-L-phenylalaninate (5 a)]
Kd [2]: 6.09 µM

Ac-[dA]EPF-OMe
Kd [3]: 18.6 µM

B3: Methyl acetyl-L-alanyl-L-seryl-L-prolyl-L-phenylalaninate (5 h) (peptide)
peptide: Ac-ASPF-OMe
SMILES: COC(=O)[C@H](Cc1ccccc1)NC(=O)[C@@H]1CCCN1C(=O)[C@H](CO)NC(=O)[C@H](C)NC(C)=O
Kd [2]: 4.5 µM

B4: Methyl acetyl-L-alanyl-L-histidyl-L-prolyl-L-phenylalaninate (5 k) (peptide)
peptide: Ac-AHPF-OMe
SMILES: COC(=O)[C@H](Cc1ccccc1)NC(=O)[C@@H]1CCCN1C(=O)[C@H](Cc1c[nH]cn1)NC(=O)[C@H](C)NC(C)=O
Kd [3]: 5.7 µM

B5: Methyl acetyl-L-alanyl-L-valyl-L-prolyl-L-phenylalaninate (5 b) (peptide)
peptide: Ac-AVPF-OMe
SMILES: COC(=O)[C@H](Cc1ccccc1)NC(=O)[C@@H]1CCCN1C(=O)[C@@H](NC(=O)[C@H](C)NC(C)=O)C(C)C
Kd [2]: 6.11 µM
